Results from PMC3034734 (Chemistry & biology, 2009).
Positions count from the first letter of the chain named. Read-outs that look alike come from different tables or passages of the source.

How the values were obtained:
[1] = target: T1, purified recombinant rat MGL (Rattus norvegicus, UniProt Q8R431); experiment: Inhibition of purified recombinant MGL; format: biochemical
T1 sequence (Q8R431 1-303): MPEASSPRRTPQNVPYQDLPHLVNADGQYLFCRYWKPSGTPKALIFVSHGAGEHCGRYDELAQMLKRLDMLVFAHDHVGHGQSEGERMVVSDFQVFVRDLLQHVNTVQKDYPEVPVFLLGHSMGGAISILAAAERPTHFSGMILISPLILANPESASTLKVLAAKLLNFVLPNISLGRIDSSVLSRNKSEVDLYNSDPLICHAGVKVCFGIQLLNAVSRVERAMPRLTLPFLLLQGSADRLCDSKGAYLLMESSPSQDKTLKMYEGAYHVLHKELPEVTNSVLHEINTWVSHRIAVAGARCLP

[2] = test system: primary cultures of rat cortical neurons; experiment: 2-AG and PEA levels in primary cultures of rat cortical neurons; format: cell-based
[3] = target: T2, non-purified HeLa MGL (wild-type) (Rattus norvegicus, UniProt Q8R431); experiment: Inhibition of non-purified MGL; format: biochemical
T2 sequence (Q8R431 1-303): T1 sequence (Q8R431 1-303)

MGL C208G mutant = target: T3, MGL C208G mutant (Rattus norvegicus, UniProt Q8R431, C208G); experiment: Inhibition of MGL C208G mutant in HeLa cell extracts; format: biochemical
T3 sequence (Q8R431 1-303 C208G): T1 sequence (Q8R431 1-303) with C208G

MGL C201G mutant = target: T4, MGL C201G mutant (Rattus norvegicus, UniProt Q8R431, C201G); experiment: Inhibition of MGL C201G mutant in HeLa cell extracts; format: biochemical
T4 sequence (Q8R431 1-303 C201G): T1 sequence (Q8R431 1-303) with C201G

MGL Cys32 mutant = target: T5, MGL Cys32 mutant (Rattus norvegicus, UniProt Q8R431, C32G); experiment: Inhibition of MGL Cys32 mutant; format: biochemical; conditions: data not shown
T5 sequence (Q8R431 1-303 C32G): T1 sequence (Q8R431 1-303) with C32G

purified MGL = purified MGL (Rattus norvegicus, UniProt Q8R431); format: biochemical
non-purified HeLa MGL = target: T6, non-purified HeLa MGL (Rattus norvegicus, UniProt Q8R431); experiment: Michaelis-Menten kinetic analysis of the MGL reaction; format: biochemical; conditions: for Vmax of MGL in presence of inhibitor: vehicle 200±20; for Mechanism of MGL inhibition: from rapid dilution and kinetic experiments
T6 sequence (Q8R431 1-303): T1 sequence (Q8R431 1-303)

rat ABHD6 = target: T7, rat ABHD6 (Rattus norvegicus, UniProt Q5XI64); experiment: ABHD6 activity assay; format: biochemical
T7 sequence (Q5XI64 1-337): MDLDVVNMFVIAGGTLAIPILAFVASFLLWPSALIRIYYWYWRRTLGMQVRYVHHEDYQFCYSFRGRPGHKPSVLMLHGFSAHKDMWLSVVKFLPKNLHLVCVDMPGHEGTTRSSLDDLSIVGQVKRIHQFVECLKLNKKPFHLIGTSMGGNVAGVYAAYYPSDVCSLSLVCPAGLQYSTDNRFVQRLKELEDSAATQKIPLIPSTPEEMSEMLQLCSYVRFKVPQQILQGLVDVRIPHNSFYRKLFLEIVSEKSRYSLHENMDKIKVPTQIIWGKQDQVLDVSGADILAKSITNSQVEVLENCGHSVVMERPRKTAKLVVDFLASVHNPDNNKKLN

rat ABHD12 = target: T8, rat ABHD12 (Rattus norvegicus, UniProt Q6AYT7); experiment: ABHD12 activity assay; format: biochemical; conditions: in vitro
T8 sequence (Q6AYT7 1-398): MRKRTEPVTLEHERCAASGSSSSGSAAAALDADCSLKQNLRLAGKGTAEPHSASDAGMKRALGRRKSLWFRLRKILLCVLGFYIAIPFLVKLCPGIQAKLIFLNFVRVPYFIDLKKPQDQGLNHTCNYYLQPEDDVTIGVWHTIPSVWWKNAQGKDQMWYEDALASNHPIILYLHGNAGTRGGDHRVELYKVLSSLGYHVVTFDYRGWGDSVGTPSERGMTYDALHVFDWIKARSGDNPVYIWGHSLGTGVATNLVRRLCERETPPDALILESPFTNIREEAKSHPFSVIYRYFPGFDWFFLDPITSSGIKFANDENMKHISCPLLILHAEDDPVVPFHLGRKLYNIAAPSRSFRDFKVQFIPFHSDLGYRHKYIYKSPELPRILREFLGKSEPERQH
How it was run: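 Rat full-length ABHD12 (V5-tagged) transiently expressed in HeLa cells, harvested at 48 h, and homogenised in 50 mM Tris-Cl pH 8.0 with 0.32 M sucrose. Modified MGL assay run at pH 7.5 with 3 μg protein per reaction for 30 min at 37°C. Samples extracted; product (m/z 281) quantified by negative-ion ESI LC/MS in SIM mode against heptadecanoic acid standard.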

[4] = test system: rat brain diacylglycerol lipase; experiment: DGL activity in rat brain homogenates; format: biochemical; conditions: in vitro, Table S1
rat brain FAAH = target: T9, rat brain FAAH (Rattus norvegicus, UniProt P97612); experiment: FAAH activity in rat brain homogenates; format: biochemical; conditions: in vitro, Table S1
T9 sequence (P97612 1-579): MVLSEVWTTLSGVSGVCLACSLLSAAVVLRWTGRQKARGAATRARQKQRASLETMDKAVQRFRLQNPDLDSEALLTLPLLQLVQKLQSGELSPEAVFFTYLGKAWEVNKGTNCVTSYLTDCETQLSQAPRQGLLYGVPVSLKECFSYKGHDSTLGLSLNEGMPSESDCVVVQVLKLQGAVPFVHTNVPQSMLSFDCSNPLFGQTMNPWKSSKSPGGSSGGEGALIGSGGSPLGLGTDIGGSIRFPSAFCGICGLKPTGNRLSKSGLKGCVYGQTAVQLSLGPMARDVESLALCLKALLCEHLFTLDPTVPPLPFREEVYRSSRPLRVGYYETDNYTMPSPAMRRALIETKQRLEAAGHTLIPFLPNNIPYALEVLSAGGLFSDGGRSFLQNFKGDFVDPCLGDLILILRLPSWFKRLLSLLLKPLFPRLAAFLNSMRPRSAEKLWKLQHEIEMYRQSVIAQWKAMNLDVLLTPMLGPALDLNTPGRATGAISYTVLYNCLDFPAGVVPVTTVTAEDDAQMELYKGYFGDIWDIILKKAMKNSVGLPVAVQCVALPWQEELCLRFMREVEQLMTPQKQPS

[5] = target: T10, rat recombinant N-acylethanolamide acid amidase (Rattus norvegicus, UniProt Q5KTC7); experiment: NAAA activity assay; format: biochemical; conditions: in vitro, Table S1
T10 sequence (Q5KTC7 131-362 limits assumed): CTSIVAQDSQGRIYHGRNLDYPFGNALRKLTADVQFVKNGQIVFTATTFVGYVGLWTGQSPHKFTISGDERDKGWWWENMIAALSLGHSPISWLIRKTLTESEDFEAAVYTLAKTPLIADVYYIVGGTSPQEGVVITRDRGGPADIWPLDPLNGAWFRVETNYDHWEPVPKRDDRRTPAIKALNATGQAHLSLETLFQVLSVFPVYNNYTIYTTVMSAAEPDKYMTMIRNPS
T10 sequence (Q5KTC7 34-130 limits assumed): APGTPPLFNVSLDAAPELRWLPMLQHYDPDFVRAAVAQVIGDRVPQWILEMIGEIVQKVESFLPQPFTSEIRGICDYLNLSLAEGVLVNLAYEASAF
How it was run: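 Rat NAAA (Flag-tagged) from stably transfected HEK293 cells (G418 0.3 mg/ml), prepared by sonication, differential centrifugation, freeze-thaw and 105,000 × g supernatant. 50 μM heptadecenoylethanolamide incubated with 10 μg protein in 50 mM sodium phosphate pH 5.0, 0.1% Triton X-100, 3 mM DTT, 30 min at 37°C. Stopped with cold methanol containing heptadecanoic acid; product (m/z 267) measured by LC/MS SIM.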

[6] = IC50, inhibition of non-purified MGL, cell lysates of MGL-transfected HeLa cells
[7] = IC50, wild-type MGL in HeLa cell extracts, wt control of the mutational analysis

Structure (SMILES): CC1=C(O)C(=O)C=C2C1=CC=C1[C@@]2(C)CC[C@@]2(C)[C@@H]3C[C@](C)(C(=O)O)CC[C@]3(C)CC[C@]12C [Celastrol]
- IC50 [1]: 1600 ± 400 nM

Structure (SMILES): Cc1c(O)c(O)cc2c1CC=C1[C@@]2(C)CC[C@@]2(C)[C@@H]3C[C@](C)(C(=O)O)CC[C@]3(C)CC[C@]12C [Dihydrocelastrol]
- IC50 [1]: 15000 ± 4000 nM

Structure (SMILES): CC(=O)Oc1cc2c(c(C)c1OC(C)=O)CC=C1[C@@]2(C)CC[C@@]2(C)C3C[C@](C)(C(=O)O)CC[C@]3(C)CC[C@]12C (some centres unmarked) [Dihydrocelastryl Diacetate]
- IC50 ([1]; read-out: IC50, inhibition of purified recombinant MGL): 15000 ± 3000 nM

Structure (SMILES): CCCCC/C=C\C/C=C\C/C=C\C/C=C\CCCCN1C(=O)C=CC1=O [N-arachidonylmaleimide, reference compound]
- Effect on 2-AG levels [2]: increased
- Effect on PEA levels [2]: increased

Structure (SMILES): COC(=O)[C@]1(C)CC[C@]2(C)CC[C@]3(C)C4=CC=C5C(=CC(=O)C(O)=C5C)[C@]4(C)CC[C@@]3(C)[C@@H]2C1 [Pristimerin]
- IC50 [3, 6]: 398 ± 68 nM
- IC50 [3, 7]: 350 ± 37 nM
- IC50 (MGL C208G mutant): 1180 ± 174 nM
- Effect of Cys201 mutation on inhibitory potency (MGL C201G mutant; C201G vs wt, HeLa cell extracts): without affecting the potency
- Effect of Cys32 mutation on activity of inhibitor (MGL Cys32 mutant): did not influence the activity
- Time-course of MGL inhibition (purified MGL): almost immediate blockade of MGL activity
- Vmax of MGL in presence of inhibitor (non-purified HeLa MGL; 100 nM inhibitor): 174 ± 7 pmol/min/µg
- Vmax of MGL in presence of inhibitor (non-purified HeLa MGL; 300 nM inhibitor): 104 ± 7 pmol/min/µg
- Vmax of MGL in presence of inhibitor (non-purified HeLa MGL; 500 nM inhibitor): 51 ± 18 pmol/min/µg
- Mechanism of MGL inhibition (non-purified HeLa MGL): rapid, reversible and non-competitive
- Effect on PEA levels ([2]; 1 μM, 30 min): not accompanied by any significant changes
- Cellular 2-AG concentrations ([2]; 1 μM, 30 min, over vehicle-treated neurons): 1.6±0.1 fold change
- IC50 (rat ABHD6): 98 ± 8 nM
- Effect on ABHD12 activity (rat ABHD12): did not affect the activity
- Effect on diacylglycerol lipase activity [4]: no significant effect
- Effect on FAAH activity (rat brain FAAH): no significant effect
- Effect on N-acylethanolamide acid amidase activity [5]: no significant effect

Structure (SMILES): COC(=O)[C@]1(C)CC[C@]2(C)CC[C@]3(C)C4=CCc5c(cc(O)c(O)c5C)[C@]4(C)CC[C@@]3(C)[C@@H]2C1 [Pristimerol]
- IC50 [1]: 4000 ± 500 nM

Structure (SMILES): CC(C)=CCC[C@@H](C)[C@@H]1CC[C@]2(C)C3=C(CC[C@@]12C)[C@@]1(C)CC[C@H](O)C(C)(C)[C@@H]1CC3 [euphol]
- IC50 [3, 6]: 882 ± 78 nM
- IC50 [3, 7]: 513 ± 9 nM
- Effect of Cys208 replacement on concentration-response curve (MGL C208G mutant; C208G vs wt, HeLa cell extracts): no effect
- IC50 (MGL C201G mutant): 2600 ± 200 nM
- Effect of Cys32 mutation on activity of inhibitor (MGL Cys32 mutant): did not influence the activity
- Mechanism of MGL inhibition (non-purified HeLa MGL): reversible and non-competitive
- Effect on PEA levels ([2]; 10 μM, 30 min, data not shown): small, non-significant change
- Cellular 2-AG levels ([2]; 10 μM, 30 min, over vehicle-treated neurons): 1.2±0.2 fold change
- IC50 (rat ABHD6): 9000 ± 1000 nM
